Measured values reported in ChEMBL document CHEMBL3351483, “Desmethyl macrolides: synthesis and evaluation of 4-desmethyl telithromycin” (ACS Med Chem Lett, 2014).
Values after ≈ are worked out from the molar mass of the structure shown.

What was measured:
Bacterial 70S ribosome = test: Binding affinity to Escherichia coli ribosomes after 2 hrs by fluorescence polarization assay in presence of BODIPY-labeled erythromycin A
Summary of the method: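 Competitive fluorescence polarization binding assay with isolated E. coli ribosomes and BODIPY-labelled erythromycin as the displaced probe; dissociation constant (Kd) derived from probe displacement.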

Escherichia coli [1] = test: Antimicrobial activity against tolC-negative Escherichia coli DK/2058G harboring ribosome A2058G mutant; assay type: functional
Summary of the method: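 MIC determination in a tolC(−) E. coli strain lacking the outer-membrane efflux pump, carrying a mixed ribosome population of wild-type and A2058G mutant at about 1:1.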

Escherichia coli [2] = test: Antimicrobial activity against Escherichia coli SQ171/2058G harboring ribosome A2058G mutant; assay type: functional
Staphylococcus aureus [3] = test: Antimicrobial activity against Staphylococcus aureus ATCC 33591 harboring ermA gene; assay type: functional
[4] = Selectivity ratio of MIC for Escherichia coli […] harboring ribosome A2058G mutant to MIC for tolC-negative wild type Escherichia coli DK/pKK3535; assay type: functional
Escherichia coli [5] = test: Antimicrobial activity against tolC-negative wild type Escherichia coli DK/pKK3535; assay type: functional
Summary of the method: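 MIC determined against E. coli DK/pKK3535, a tolC(−) strain that lacks the outer-membrane TolC efflux pump, which recognizes antibacterial drugs, and that carries wild-type ribosomes.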

Staphylococcus aureus [6] = test: Antimicrobial activity against Staphylococcus aureus UCN14 harboring ribosome A2058T mutant; assay type: functional

Row | Structure (SMILES) | Kd (Bacterial 70S ribosome) | MIC (Escherichia coli [1]) | MIC (Escherichia coli [2]) | MIC (Staphylococcus aureus [3]) | Selectivity ratio [4] | MIC (Escherichia coli [5]) | MIC (Staphylococcus aureus [6])
1 | CC[C@H]1OC(=O)[C@H](C)C(=O)C[C@@H](O[C@@H]2O[C@H](C)C[C@H](N(C)C)[C@H]2O)[C@](C)(OC)C[C@@H](C)C(=O)[C@H](C)[C@H]2N(CCCCn3cnc(-c4cccnc4)c3)C(=O)O[C@]12C | 6.4 nM | 1 µg/mL (≈ 1.25 µM) | > 256 µg/mL | > 128 µg/mL | 4 | 0.5 µg/mL (≈ 0.627 µM) | > 128 µg/mL
2 | CC[C@H]1OC(=O)[C@H](C)C(=O)[C@H](C)[C@@H](O[C@@H]2O[C@H](C)C[C@H](N(C)C)[C@H]2O)[C@](C)(OC)C[C@@H](C)C(=O)[C@H](C)[C@H]2N(CCCCn3cnc(-c4cccnc4)c3)C(=O)O[C@]12C [TELITHROMYCIN] | 6.4 nM | 4 µg/mL (≈ 4.93 µM) | > 256 µg/mL | > 128 µg/mL | – | 0.5 µg/mL (≈ 0.616 µM) | > 256 µg/mL
